Experimental data published in ChEMBL document CHEMBL1772981, “Discovery of 2-arylbenzoxazoles as upregulators of utrophin production for the treatment of Duchenne muscular dystrophy” (J Med Chem, 2011).
Converted amounts (≈) assume the structure as drawn.

Columns and labels:
Mus musculus [1] = species: Mus musculus; test: Activation of UTRN promoter in mouse H2K cells assessed as upregulation of UTRN production after 48 hrs by luciferase reporter linked assay; assay type: functional, cell-based; details: Mus musculus, H2K, 48 h
Outline: (§1)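 H2K myoblasts stably carrying a utrophin (UTRN) promoter–luciferase reporter were plated 24 h before dosing and exposed to compound for 48 h. Luciferase was read by luminescence (Steady-Glo). The primary screen was at 10 μM and the secondary at six concentrations for EC50, both in triplicate. Non-EC50 values are % of the reference upregulator's maximum, given with the concentration at maximum.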

Mus musculus [2] = species: Mus musculus; test: Activation of UTRN promoter in mouse H2K cells assessed as upregulation of UTRN production at 10 uM after 48 hrs by luciferase reporter linked assay; assay type: functional; outline: as §1
Mus musculus [3] = species: Mus musculus; test: Activation of UTRN promoter in mouse H2K cells assessed as upregulation of UTRN production at 10 uM after 72 hrs by RT-PCR analysis; assay type: functional
Outline: (§2)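 H2K cells were seeded at 25000 per well, left 24 h, then dosed for 72 h in 1% DMSO final. Total RNA was extracted and reverse transcribed. qPCR used an amplicon spanning the UTRN exon 3–4 boundary, with β-actin as the endogenous control, and was quantified by ΔΔCT. Values are % UTRN relative to DMSO control (=100), with P value.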

[4] = Half life in mouse liver microsomes; assay type: ADME, Microsome
Mus musculus [5] = test: Tmax in CD1 mouse at 10 mg/kg, ip; assay type: ADME, organism-based; design: dose 10 mg/kg, route intraperitoneal; details: in vivo
Outline: (§3)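 Male CD1 mice were dosed i.p. at 10 mg/kg in 95% PBS containing 0.1% Tween 20 and 5% DMSO. Plasma was sampled at 5–360 or 5–480 min. AUC is in μg.min/mL. Half-life was not calculated where the log concentration–time plot lacked a linear region of at least three points.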

Mus musculus [6] = test: Cmax in CD1 mouse at 10 mg/kg, ip; assay type: ADME, organism-based; design: dose 10 mg/kg, route intraperitoneal; details: in vivo; outline: as §3
Mus musculus [7] = test: Half life in CD1 mouse at 10 mg/kg, ip; assay type: ADME, organism-based; design: dose 10 mg/kg, route intraperitoneal; details: in vivo; outline: as §3
Mus musculus [8] = test: AUC in CD1 mouse at 10 mg/kg, ip; assay type: ADME, organism-based, Plasma; design: dose 10 mg/kg, route intraperitoneal; details: in vivo; outline: as §3
[9] = Aqueous solubility of the compound by turbidimetry; assay type: physicochemical; details: buffer
Outline: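 Turbidimetric aqueous solubility, reported as the final test compound concentration.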

[10] = Half life in human liver microsomes; assay type: ADME, Microsome
Mus musculus [11] = species: Mus musculus; test: Activation of UTRN promoter in mouse H2K cells assessed as upregulation of UTRN production at 3 uM after 48 hrs by luciferase reporter linked assay; assay type: functional; outline: as §1
Mus musculus [12] = species: Mus musculus; test: Activation of UTRN promoter in mouse H2K cells assessed as upregulation of UTRN production at 3 uM after 72 hrs by RT-PCR analysis; assay type: functional; outline: as §2

| SMILES | EC50 (Mus musculus [1]) [µM] | further results |
| --- | --- | --- |
| CC(=O)Nc1ccc2oc(-c3ccccc3)nc2c1 | 3 |  |
| Cc1ccc(-c2nc3cc(NC(=O)C(C)C)ccc3o2)cc1 |  | Activity (Mus musculus [2]): 95% |
| Cc1cc2nc(-c3ccc(N)cc3O)oc2cc1C | 0.7 | Activity (Mus musculus [3]): 144.8%; half-life [4]: 22 min; Tmax (Mus musculus [5]): 5 min; Cmax (Mus musculus [6]): 0.0109 µg/mL; t1/2 (Mus musculus [7]): 40.9 min; AUC (Mus musculus [8]): 0.01 µg·h/mL; solubility kinetic [9]: 1 µM (≈ 0.254 µg/mL) |
| CC(C)S(=O)(=O)Nc1ccc2oc(-c3ccc(Cl)cc3)nc2c1 | > 30 |  |
| CC(C)CNc1ccc2oc(-c3ccc(Cl)cc3)nc2c1 | > 30 |  |
| C[C@H](N)C(=O)Nc1ccc2oc(-c3ccc(Cl)cc3)nc2c1 |  | Activity (Mus musculus [11]): 35% |
| CCC(=O)c1ccc2oc(-c3ccc(Cl)cc3)nc2c1 | 0.9 | half-life [4]: 13 min |
| CC(C)C(=O)Nc1ccc2[nH]c(-c3ccc(Cl)cc3)nc2c1 | 10 |  |
| CC(C)c1ccc2oc(-c3ccc(N)cc3O)nc2c1 | 1 |  |
| Nc1ccc(-c2nc3cc(N)ccc3o2)c(O)c1 | 3.5 |  |
| Nc1ccc2oc(-c3ccc(Cl)c(Cl)c3)nc2c1 |  | Activity (Mus musculus [11]): 107% |
| CCC(=O)Nc1ccc2oc(-c3ccccc3)nc2c1 | 0.8 |  |
| CCC(=O)Nc1ccc2oc(-c3ccc(Cl)cc3)nc2c1 |  | Activity (Mus musculus [11]): 85% |
| CCCC(=O)Nc1ccc2oc(-c3ccccc3)nc2c1 | 3 |  |
| CCCCC(=O)Nc1ccc2oc(-c3ccccc3)nc2c1 |  | Activity (Mus musculus [2]): 69% |
| O=C(Nc1ccc2oc(-c3ccccc3)nc2c1)c1ccccc1 | > 30 |  |
| CCCC(=O)Nc1ccc2oc(-c3ccc(Cl)cc3)nc2c1 | 3.5 |  |
| O=C(Nc1ccc2oc(-c3ccc(Cl)cc3)nc2c1)c1ccccc1 | > 30 |  |
| O=C(Cc1ccccc1)Nc1ccc2oc(-c3ccc(Cl)cc3)nc2c1 | 5 |  |
| O=C(CCc1ccccc1)Nc1ccc2oc(-c3ccc(Cl)cc3)nc2c1 | > 30 |  |
| COc1ccc(-c2nc3cc(NC(=O)C(C)C)ccc3o2)cc1 |  | Activity (Mus musculus [2]): 132% |
| CCN(CC)c1ccc(-c2nc3cc(NC(=O)C(C)C)ccc3o2)cc1 |  | Activity (Mus musculus [2]): 12% |
| CC(C)C(=O)Nc1ccc2oc(-c3ccc(C(F)(F)F)cc3)nc2c1 |  | Activity (Mus musculus [2]): 22% |
| CC(C)C(=O)Nc1ccc2oc(-c3cccc(Cl)c3Cl)nc2c1 | 10 |  |
| CC(C)C(=O)Nc1ccc2oc(-c3ccc(Cl)cc3Cl)nc2c1 |  | Activity (Mus musculus [2]): 53% |
| CC(C)C(=O)Nc1ccc2oc(-c3cc(Cl)ccc3Cl)nc2c1 | > 30 |  |
| CC(C)C(=O)Nc1ccc2nc(-c3cccc(Cl)c3Cl)oc2c1 | > 30 |  |

The next lines start with results.

| EC50 (Mus musculus [1]) [µM] | SMILES | further results |
| --- | --- | --- |
| > 30 | CC(C)C(=O)N(C)c1ccc2oc(-c3ccc(Cl)cc3)nc2c1 |  |
| 0.4 | CC(C)C(=O)Nc1ccc2oc(-c3ccc(Cl)cc3)nc2c1 | half-life [4]: 19.3 min; half-life [10]: 286 min; Tmax (Mus musculus [5]): 15 min; Cmax (Mus musculus [6]): 2.807 µg/mL; t1/2 (Mus musculus [7]): 136 min; AUC (Mus musculus [8]): 3.82 µg·h/mL; solubility kinetic [9]: 3 µM (≈ 0.944 µg/mL) |
| > 30 | CC(C)NC(=O)c1ccc2oc(-c3ccc(Cl)cc3)nc2c1 |  |
| > 30 | CC(C)C(=S)Nc1ccc2oc(-c3ccc(Cl)cc3)nc2c1 |  |
| 1.2 | CC(C)C(=O)Nc1ccc2sc(-c3ccc(Cl)cc3)nc2c1 |  |
| > 30 | CC(C)C(=O)Nc1ccc2oc(-c3ccc(Cl)cc3)cc2c1 |  |
| 1.5 | CC(C)C(=O)Nc1ccc2oc(-c3ccc(Cl)c(Cl)c3)nc2c1 | Activity (Mus musculus [12]): 128.2% |
| 0.8 | CC(C)C(=O)Nc1ccc2oc(-c3ccccc3)nc2c1 |  |
| 0.9 | CC(C)C(=O)Nc1ccc2oc(-c3ccc(F)cc3)nc2c1 | half-life [4]: 16.1 min |
| 4.5 | CC(C)C(=O)Nc1ccc2oc(-c3cccc(Cl)c3)nc2c1 |  |
| 1.1 | CC(C)C(=O)Nc1ccc2oc(-c3ccccc3Cl)nc2c1 |  |
| > 30 | Cc1ccc(-c2nc3c(NC(=O)C(C)C)cccc3o2)cc1 |  |
| 3 | CC(C)C(=O)Nc1ccc2nc(-c3ccc(Cl)cc3)oc2c1 |  |
| > 30 | CC(C)C(=O)Nc1cc2oc(-c3ccc(Cl)cc3)nc2cc1Cl |  |
